Results published in ChEMBL document CHEMBL1126834, “Chemistry, binding affinities, and behavioral properties of a new class of "antineophobic" mitochondrial DBI receptor complex (mDRC) ligands” (J Med Chem, 1993).
Values joined by “and” are separate entries in the source; they are usually repeats but may differ in a detail not shown here. Equal values may be shown once.

Key:
[1] = Inhibitory activity by measuring its ability to displace [3H]glycine from glycine receptor in rat brain; format: tissue-based
[2] = target: GABA-A receptor; anion channel; assay: Inhibitory activity at GABA A receptor, measured by the ability to displace [35S]TBPS from GABA A receptor in rat brain; format: tissue-based
[3] = target: GABA-A receptor; anion channel; assay: Inhibitory activity at GABA A receptor, measured by the ability to displace [3H]GABA from GABA A receptor in rat brain; format: tissue-based
[4] = Inhibitory activity by measuring its ability to displace [3H]spiperone from dopamine or serotonin 5-HT-1 receptors in rat brain; format: tissue-based
[5] = target: T1, Gastrin/cholecystokinin type B receptor (Rattus norvegicus, UniProt P30553); assay: Inhibitory activity by measuring its ability to displace [3H]L-365260 from cholecystokinin receptor in rat brain; format: tissue-based
T1 sequence (P30553 whole entry): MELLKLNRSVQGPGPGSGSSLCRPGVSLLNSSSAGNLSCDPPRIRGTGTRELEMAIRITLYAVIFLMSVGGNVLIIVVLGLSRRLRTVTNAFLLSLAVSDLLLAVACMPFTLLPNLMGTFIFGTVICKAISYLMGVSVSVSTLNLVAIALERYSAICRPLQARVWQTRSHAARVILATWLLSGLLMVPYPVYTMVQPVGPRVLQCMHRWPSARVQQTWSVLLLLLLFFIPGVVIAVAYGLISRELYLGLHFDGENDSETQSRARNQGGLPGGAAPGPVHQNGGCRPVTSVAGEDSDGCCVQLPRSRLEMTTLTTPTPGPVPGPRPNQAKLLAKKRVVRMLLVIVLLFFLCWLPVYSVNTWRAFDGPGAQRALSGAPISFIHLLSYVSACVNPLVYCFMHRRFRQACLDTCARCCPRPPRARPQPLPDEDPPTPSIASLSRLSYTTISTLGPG

[6] = target: GABA-A receptor; anion channel; assay: Inhibitory activity at GABA A receptor, measured by the ability to displace [3H]flumazenil from GABA A receptor in rat brain; format: tissue-based
[7] = target: Adrenergic receptor alpha; assay: Displacement of [3H]clonidine from alpha-adrenergic receptor in rat brain; format: tissue-based
Glutamate NMDA receptor = assay: Inhibitory activity by measuring its ability to displace [3H]-MK-801 from glutamate(NMDA) receptor in rat brain; format: tissue-based
[8] = target: Adrenergic receptor alpha; assay: Inhibitory activity by measuring its ability to displace [3H]WB-4101 from alpha-adrenergic receptor in rat brain; format: tissue-based
Translocator protein = Translocator protein (Rattus norvegicus, UniProt P16257); assay: Binding affinity against mitochondrial DBI complex (peripheral benzodiazepine receptor) using primary cultures of glial cells
Chain of Translocator protein (P16257 whole entry, looked up): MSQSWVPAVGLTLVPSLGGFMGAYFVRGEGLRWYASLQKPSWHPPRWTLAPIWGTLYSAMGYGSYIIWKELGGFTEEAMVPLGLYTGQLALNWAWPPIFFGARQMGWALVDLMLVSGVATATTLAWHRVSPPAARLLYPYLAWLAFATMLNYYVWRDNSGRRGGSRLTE
In short: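 Glia from cerebella of 8-day-old Sprague–Dawley rat pups, trypsin-dissociated and grown 14 days (~95% astroglia). Cells lysed in 50 mM Hepes pH 7.4, 4 μg protein per tube. Incubated with [3H]4'-chlorodiazepam and competitor for 90 min at 4 °C, then filtered. Nonspecific binding defined with 10 μM 4'-chlorodiazepam. Triplicate competition curves; IC50 by nonlinear regression, converted to Ki (Bylund–Yamamura).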

Adrenergic receptor beta = Adrenergic receptor beta (Rattus norvegicus, UniProt P18090+P10608+P26255); assay: Inhibitory activity by measuring its ability to displace [125I]pindolol from beta-adrenergic receptor in rat brain; format: tissue-based
[9] = Inhibitory activity at GABA B receptor, measured by the ability to displace [3H]baclofen from GABA B receptor in rat brain; format: tissue-based
[10] = Tested for inhibitory activity by measuring its ability to displace [3H]AMPA from glutamate (non-NMDA) receptor in rat brain; format: tissue-based
Cannabinoid receptor 1 = Cannabinoid receptor 1 (Rattus norvegicus, UniProt P20272); assay: Inhibitory activity, measured by displacement [3H]CP-55940 from cannabinoid receptor (CB1) in rat brain; format: tissue-based
Chain of Cannabinoid receptor 1 (P20272 whole entry): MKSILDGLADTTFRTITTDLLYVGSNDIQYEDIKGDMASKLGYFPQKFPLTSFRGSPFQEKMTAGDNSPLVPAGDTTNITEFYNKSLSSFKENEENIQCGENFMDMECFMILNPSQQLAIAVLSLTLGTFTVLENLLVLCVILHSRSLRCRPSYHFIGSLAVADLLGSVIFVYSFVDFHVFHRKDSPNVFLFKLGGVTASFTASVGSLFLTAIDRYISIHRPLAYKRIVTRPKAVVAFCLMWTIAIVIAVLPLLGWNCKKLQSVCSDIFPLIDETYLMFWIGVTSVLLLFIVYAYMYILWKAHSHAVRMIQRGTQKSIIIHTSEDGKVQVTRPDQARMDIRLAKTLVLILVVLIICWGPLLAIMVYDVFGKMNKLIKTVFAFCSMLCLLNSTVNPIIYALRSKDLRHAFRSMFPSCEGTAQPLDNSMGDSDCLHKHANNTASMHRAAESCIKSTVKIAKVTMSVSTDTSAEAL

[11] = target: Sigma receptor (Rattus norvegicus); assay: Tested for inhibitory activity by measuring its ability to displace [3H]3-PPP from sigma receptor in rat brain
[12] = target: Serotonin 2 (5-HT2) receptor (Rattus norvegicus); assay: Inhibitory activity by measuring its ability to displace [3H]ketanserin from serotonin receptor in rat brain
[13] = target: GABA-A receptor; anion channel; assay: Inhibitory activity at GABA A receptor, measured by the ability to displace [3H]zolpidem from GABA A receptor in rat brain; format: tissue-based
Opioid receptor = Opioid receptor (Rattus norvegicus, UniProt P33533+P34975+P33535); assay: Inhibition of [3H]naxolone binding to opiate receptors in rat brain; format: tissue-based
Rattus norvegicus [14] = assay: Tested for antineophobic activity using the elevated plus maze test administered at 59 umol/kg perorally in rats; format: functional
[15] = target: Adrenergic receptor alpha; assay: Inhibitory activity by measuring its ability to displace [3H]clonidine from alpha-adrenergic receptor in rat brain; format: tissue-based
Rattus norvegicus [16] = assay: Tested for antineophobic activity using the elevated plus maze test administered at 57 umol/kg perorally in rats; format: functional
Rattus norvegicus [17] = assay: Tested for antineophobic activity administered at 225 umol/kg perorally in adrenalectomized/castrated rats; format: functional
In short: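 Rats of 175–200 g were adrenalectomized and castrated 3 days before the elevated plus maze. Drug was suspended in 1% DMSO/H2O and given by oral gavage 1 h before the test. […] was scored; n = 10 rats, mean ± SEM.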

Rattus norvegicus [18] = assay: Tested for antineophobic activity using the elevated plus maze test administered at 40 umol/kg perorally in rats; format: functional
Rattus norvegicus [19] = assay: Tested for antineophobic activity using the elevated plus maze test administered at 71 umol/kg perorally in rats; format: functional

| SMILES | IC50 [1] [µM] | IC50 [2] [µM] | IC50 [3] [µM] | IC50 [4] [µM] | IC50 [5] [µM] | IC50 [6] [µM] | IC50 [7] [µM] | IC50 (Glutamate NMDA receptor) [µM] | IC50 [8] [µM] | Ki (Translocator protein) [µM] | IC50 (Adrenergic receptor beta) [µM] | IC50 [9] [µM] | IC50 [10] [µM] | IC50 (Cannabinoid receptor 1) [µM] | IC50 [11] [µM] | IC50 [12] [µM] | IC50 [13] [µM] | IC50 (Opioid receptor) [µM] | No. of entries (Rattus norvegicus [14]) | IC50 [15] [µM] | further results |
| --- | --- | --- | --- | --- | --- | --- | --- | --- | --- | --- | --- | --- | --- | --- | --- | --- | --- | --- | --- | --- | --- |
| CCCN(CCC)C(=O)Cc1c2n(c3ccccc13)Cc1ccccc1-2 | > 1 | > 1 | > 1 | > 1 | > 1 | > 1 | > 1 | > 1 | > 1 | 0.02 | > 1 | > 1 | > 1 | > 1 | > 1 | > 1 | > 1 | > 1 |  |  |  |
| CCCCCCN(CCCCCC)CCc1c(-c2ccc(F)cc2)[nH]c2ccccc12 | > 1 | > 1 | > 1 | > 1 | > 1 | > 1 | > 1 | > 1 | > 1 | 0.2 | > 1 | > 1 | > 1 | > 1 |  |  | > 1 |  | 2 |  | Time (Rattus norvegicus [14]): 4.1% |
| CCCCCCN(CCCCCC)C(=O)Cc1c(-c2ccc(F)cc2)[nH]c2ccccc12 | > 1 | > 1 | > 1 | > 1 | > 1 | > 1 |  | > 1 | > 1 | 0.0044 | > 1 | > 1 | > 1 | > 1 |  |  | > 1 |  |  | > 1 | No. of entries (Rattus norvegicus [16]): 2.1; Time (Rattus norvegicus [16]): 4.5%; No. of entries (Rattus norvegicus [17]): 4.9 and 5.5; Time spent (Rattus norvegicus [17]): 22 s and 25 s |
| CCCCN(CCCC)C(=O)Cc1c(-c2ccc(F)cc2)[nH]c2ccccc12 | > 1 | > 1 | > 1 | > 1 | > 1 | > 1 |  | > 1 | > 1 | 0.045 | > 1 | > 1 | > 1 | > 1 | > 1 | > 1 | > 1 | > 1 |  | > 1 | No. of entries (Rattus norvegicus [18]): 3.6; Time (Rattus norvegicus [18]): 8% |
| CCCCCCN(CCCCCC)C(=O)Cc1c(-c2ccccc2)[nH]c2ccccc12 | > 1 | > 1 | > 1 | > 1 | > 1 | > 1 |  | > 1 | > 1 | 0.0097 | > 1 | > 1 | > 1 | > 1 | > 1 | > 1 | > 1 | > 1 | 1.6 | > 1 | Time (Rattus norvegicus [14]): 6.2% |
| CCCCCCNC(=O)Cc1c(-c2ccc(F)cc2)[nH]c2ccccc12 | > 1 | > 1 | > 1 | > 1 | > 1 | > 1 |  | > 1 | > 1 | 0.323 | > 1 | > 1 | > 1 | > 1 | > 1 | > 1 | > 1 | > 1 |  | > 1 | No. of entries (Rattus norvegicus [19]): 0.6; Time (Rattus norvegicus [19]): 1.6% |
